Reference: ChEMBL document CHEMBL4270633, “Discovery of novel vinyl sulfone derivatives as anti-tumor agents with microtubule polymerization inhibitory and vascular disrupting activities” (Eur J Med Chem, 2018)
The source made the active and inactive calls. No cut-off for these calls is given here.

Assays:
[1] = tested on: K562; experiment: Cell cycle arrest in human K562 cells assessed as accumulation at S phase at 0.005 uM after 48 hrs by propidium iodide staining based flow cytometry (reference value: 49.41%); format: functional
[2] = tested on: K562; experiment: Cell cycle arrest in human K562 cells assessed as accumulation at G2 phase at 0.02 uM after 48 hrs by propidium iodide staining based flow cytometry (reference value: 9.51%); format: functional
[3] = tested on: HUVEC; experiment: Antivascular activity against HUVEC assessed as reduction in wound closure after 24 hrs by phase contrast microscopic method; format: functional, cell-based; conditions: Homo sapiens
In short: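 Scratch wounds made with a sterile 200 µL pipette tip, then treated at 0.05, 0.10, 0.20 µM or 0.005, 0.010, 0.020 µM. Phase-contrast images taken at 0 h and 24 h after treatment.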

[4] = tested on: K562; experiment: Induction of apoptosis in human K562 cells at 0.01 uM after 48 hrs by Annexin V-FITC/propidium iodide staining based flow cytometry (reference value: 1.46%)
[5] = tested on: H22; experiment: Antitumor activity against mouse H22 cells implanted in ICR mouse assessed as tumor growth inhibition at 30 mg/kg, iv administered once daily for 21 consecutive days relative to control; format: functional; conditions: read-out: TGI
In short: (§1)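 Male ICR mice, five weeks old, inoculated s.c. in the right flank with 1 × 10^6 H22 cells. After one day, randomized into groups of six. Given i.v. 15 or 30 mg/kg daily for 21 days in 10% DMF/2% Tween 80/88% saline, or 8 mg/kg every 2 days; vehicle control given i.v. Tumors excised and weighed; inhibition (%) = (1 − treated/control mean tumor weight) × 100.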

[6] = tested on: K562; experiment: Induction of apoptosis in human K562 cells at 0.02 uM after 48 hrs by Annexin V-FITC/propidium iodide staining based flow cytometry (reference value: 1.46%); format: functional
In short: (§2)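 K562 cells treated 48 h at 0, 0.05, 0.1, 0.2 µM or 0, 0.005, 0.010, 0.020 µM. Washed in PBS, resuspended in Annexin V binding buffer and stained 15 min in the dark. Early plus late apoptotic fractions quantified by flow-cytometric quadrant analysis.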

[7] = tested on: K562; experiment: Cell cycle arrest in human K562 cells assessed as accumulation at G1 phase at 0.005 uM after 48 hrs by propidium iodide staining based flow cytometry (reference value: 41.08%); format: functional
[8] = tested on: H22; experiment: Antitumor activity against mouse H22 cells implanted in ICR mouse assessed as tumor growth inhibition at 15 mg/kg, iv administered once daily for 21 consecutive days relative to control; format: functional; conditions: read-out: TGI; in short: as §1
[9] = tested on: K562; experiment: Cell cycle arrest in human K562 cells assessed as accumulation at G2 phase at 0.01 uM after 48 hrs by propidium iodide staining based flow cytometry (reference value: 9.51%); format: functional
[10] = tested on: K562; experiment: Cell cycle arrest in human K562 cells assessed as accumulation at G1 phase at 0.01 uM after 48 hrs by propidium iodide staining based flow cytometry (reference value: 41.08%); format: functional
[11] = tested on: K562; experiment: Cell cycle arrest in human K562 cells assessed as accumulation at S phase at 0.01 uM after 48 hrs by propidium iodide staining based flow cytometry (reference value: 49.41%); format: functional
[12] = tested on: A549; experiment: Antiproliferative activity against human A549 cells after 72 hrs by MTT assay; format: functional, cell-based; conditions: A549, 72 h
In short: (§3)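 Cells seeded and held 24 h at 37 °C, 5% CO2, then exposed to a concentration series in medium with 0.1% DMSO for 72 h. MTT (5 mg/mL in PBS) added for 4 h and OD read at 490 nm. IC50 taken from dose-response curves; mean ± SD of at least three independent experiments.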

[13] = tested on: K562; experiment: Disruption of microtubule network in human K562 cells at 0.005 to 0.02 uM after 24 hrs by DAPI staining based immunofluorescent microscopic method; format: cell-based
In short: (§4)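 K562 cells exposed for 24 h to 0.1% DMSO vehicle or to 0.05, 0.10, 0.20 µM or 0.005, 0.010, 0.020 µM. Fixed in 4% paraformaldehyde, blocked with goat serum 20 min at room temperature, then anti-α-tubulin antibody 2 h at 37 °C. Fluorescent antibody staining, DAPI nuclear counterstain, fluorescence microscopy.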

[14] = tested on: K562; experiment: Cell cycle arrest in human K562 cells assessed as accumulation at G1 phase at 0.02 uM after 48 hrs by propidium iodide staining based flow cytometry (reference value: 41.08%); format: functional
[15] = tested on: K562; experiment: Induction of apoptosis in human K562 cells at 0.005 uM after 48 hrs by Annexin V-FITC/propidium iodide staining based flow cytometry (reference value: 1.46%); format: functional; in short: as §2
[16] = Inhibition of porcine brain tubulin polymerization after 30 mins by spectrophotometric method; design: species or system Sus scrofa
In short: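 Purified tubulin (2 mg/mL) in PEM buffer (80 mM PIPES pH 6.9, 0.5 mM EGTA, 2 mM MgCl2, 15% glycerol), preincubated on ice with compound or DMSO vehicle, then GTP added. Absorbance at 340 nm followed at 37 °C for 30 min. IC50 derived from area under the polymerization curve.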

[17] = tested on: K562; experiment: Antiproliferative activity against human K562 cells at 1 uM after 72 hrs by MTT assay; format: functional, cell-based
[18] = tested on: K562; experiment: Antiproliferative activity against human K562 cells after 72 hrs by MTT assay; format: functional, cell-based; conditions: K562, 72 h; in short: as §3
[19] = tested on: K562; experiment: Cell cycle arrest in human K562 cells assessed as accumulation at S phase at 0.02 uM after 48 hrs by propidium iodide staining based flow cytometry (reference value: 49.41%); format: functional
[20] = tested on: HepG2; experiment: Antiproliferative activity against human HepG2 cells after 72 hrs by MTT assay; format: functional, cell-based; conditions: HepG2, 72 h; in short: as §3
[21] = tested on: K562; experiment: Cell cycle arrest in human K562 cells assessed as accumulation at G2 phase at 0.005 uM after 48 hrs by propidium iodide staining based flow cytometry (reference value: 9.51%); format: functional
[22] = tested on: K562; experiment: Induction of apoptosis in human K562 cells after 48 hrs by Annexin V-FITC/propidium iodide staining based flow cytometry; format: functional, cell-based; in short: as §2
[23] = tested on: K562; experiment: Cell cycle arrest in human K562 cells assessed as accumulation at G1 phase at 0.1 uM after 48 hrs by propidium iodide staining based flow cytometry (reference value: 60.77%); format: functional
[24] = tested on: K562; experiment: Induction of apoptosis in human K562 cells at 0.1 uM after 48 hrs by Annexin V-FITC/propidium iodide staining based flow cytometry (reference value: 1.46%); format: functional; in short: as §2
[25] = tested on: K562; experiment: Disruption of microtubule network in human K562 cells after 24 hrs by DAPI staining based immunofluorescent microscopic method; format: cell-based; in short: as §4
[26] = tested on: K562; experiment: Cell cycle arrest in human K562 cells assessed as accumulation at S phase at 0.05 uM after 48 hrs by propidium iodide staining based flow cytometry (reference value: 30.13%); format: functional
[27] = tested on: K562; experiment: Cell cycle arrest in human K562 cells assessed as accumulation at G2/M phase after 48 hrs by propidium iodide staining based flow cytometry; format: functional
[28] = tested on: K562; experiment: Cell cycle arrest in human K562 cells assessed as accumulation at G2 phase at 0.05 uM after 48 hrs by propidium iodide staining based flow cytometry (reference value: 9.1%); format: functional
[29] = tested on: K562; experiment: Induction of apoptosis in human K562 cells at 0.05 uM after 48 hrs by Annexin V-FITC/propidium iodide staining based flow cytometry (reference value: 1.46%); format: functional; in short: as §2
[30] = tested on: K562; experiment: Cell cycle arrest in human K562 cells assessed as accumulation at G2 phase at 0.1 uM after 48 hrs by propidium iodide staining based flow cytometry (reference value: 9.1%); format: functional
[31] = tested on: K562; experiment: Cell cycle arrest in human K562 cells assessed as accumulation at G2 phase at 0.2 uM after 48 hrs by propidium iodide staining based flow cytometry (reference value: 9.1%); format: functional
[32] = tested on: K562; experiment: Cell cycle arrest in human K562 cells assessed as accumulation at G1 phase at 0.2 uM after 48 hrs by propidium iodide staining based flow cytometry (reference value: 60.77%); format: functional
[33] = tested on: Mus musculus; experiment: Toxicity in ICR mouse implanted with mouse H22 cells assessed as decrease in body weight at 15 to 30 mg/kg, iv administered once daily for 21 consecutive days; format: organism-based; conditions: in vivo
In short: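 H22 s.c. allograft in male ICR mice, groups of six. Dosing i.v. at 15 or 30 mg/kg once daily for 21 days (10% DMF/2% Tween 80/88% saline), or 8 mg/kg once every 2 days. Body weight recorded every 2 days.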

[34] = tested on: H22; experiment: Antitumor activity against mouse H22 cells implanted in ICR mouse assessed as tumor growth inhibition administered iv once daily for 21 consecutive days; format: functional, organism-based; in short: as §1
[35] = tested on: K562; experiment: Induction of apoptosis in human K562 cells at 0.2 uM after 48 hrs by Annexin V-FITC/propidium iodide staining based flow cytometry (reference value: 1.46%); format: functional; in short: as §2
[36] = tested on: HUVEC; experiment: Antivascular activity against HUVEC assessed as reduction in tube formation at 005 to 0.2 uM after 6 hrs by inverted microscopic based matrigel method; format: functional, cell-based; conditions: Homo sapiens
In short: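 Matrigel thawed at 4 °C overnight and polymerized 30 min at 37 °C. HUVECs in DMEM seeded at 50,000 cells/well, then exposed to compound or vehicle for 6 h at 37 °C. Tube morphology examined by inverted microscopy.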

[37] = tested on: K562; experiment: Cell cycle arrest in human K562 cells assessed as accumulation at S phase at 0.1 uM after 48 hrs by propidium iodide staining based flow cytometry (reference value: 30.13%); format: functional
[38] = tested on: K562; experiment: Cell cycle arrest in human K562 cells assessed as accumulation at G1 phase at 0.05 uM after 48 hrs by propidium iodide staining based flow cytometry (reference value: 60.77%); format: functional
[39] = tested on: K562; experiment: Cell cycle arrest in human K562 cells assessed as accumulation at S phase at 0.2 uM after 48 hrs by propidium iodide staining based flow cytometry (reference value: 30.13%); format: functional

Structure (SMILES): COc1ccc(/C=C\c2cc(OC)c(OC)c(OC)c2)cc1O [COMBRETASTATIN A4]
- Activity [1]: 40.02%
- Activity [2]: 24.95%
- Activity [3]: Dose-dependent effect
- Activity [4]: 53.05%
- inhibition in vivo at 30 mg/kg [5]: 56.7%
- Activity [6]: 63.05%
- Activity [7]: 46.14%
- inhibition in vivo at 15 mg/kg [8]: 45%
- Activity [9]: 22.59%
- Activity [10]: 61.16%
- Activity [11]: 16.25%
- IC50 [12]: 37 nM
- Activity [13]: Active
- Activity [14]: 56.51%
- Activity [15]: 25.28%
- IC50 [16]: 2170 nM
- Activity [17]: Active
- IC50 [18]: 21 nM
- Activity [19]: 18.54%
- IC50 [20]: 12 nM
- Activity [21]: 13.84%
- Activity [22]: Dose-dependent effect

Structure (SMILES): COc1ccc(/C=C/S(=O)(=O)c2cc(OC)c(OC)c(OC)c2)cc1N
- Activity [23]: 47.15%
- Activity [24]: 22.65%
- Activity [3]: Dose-dependent effect
- inhibition in vivo at 30 mg/kg [5]: 65.4%
- inhibition in vivo at 15 mg/kg [8]: 53.4%
- Activity [25]: Dose-dependent effect
- Activity [26]: 33.88%
- Activity [27]: Dose-dependent effect
- Activity [28]: 13.05%
- IC50 [12]: 606 nM
- Activity [29]: 17.88%
- Activity [30]: 16.15%
- Activity [31]: 21.99%
- Activity [32]: 39.7%
- Activity [33]: Non-Toxic
- TGI [34]: Dose-dependent effect
- Activity [35]: 49.29%
- Activity [36]: Active
- IC50 [16]: 4250 nM
- IC50 [18]: 128 nM
- Activity [37]: 36.7%
- Activity [38]: 53.07%
- IC50 [20]: 217 nM
- Activity [39]: 38.31%
- Activity [22]: Dose-dependent effect
